Some results are limits rather than exact numbers.

The target of data set [1] is T1, ATP-dependent translocase ABCB1 (Homo sapiens, UniProt P08183). Put plainly: Pgp transport inhibitory activity at 1 uM was measured by JC-1 accumulation assay method using JC-1 as substrate. In kind it is functional. The essentials: (§1)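 JC-1 stock (1 mg/mL in DMSO) diluted to 5 μg/mL in PBS with 1 g/L glucose, then filtered to remove aggregates (monomer 0.2 μM final). Washed K562/DOX cells at 5×10^5/mL were incubated with JC-1 and compound concurrently at 37 °C, DMSO ≤0.5%. Fluorescence (485/590 nm) was followed to plateau, about 2 h. Accumulation is expressed as % of the 5 μM S9788 plate control after subtracting JC-1 alone. Mean of ≥2 experiments.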
T1 sequence (P08183 whole entry): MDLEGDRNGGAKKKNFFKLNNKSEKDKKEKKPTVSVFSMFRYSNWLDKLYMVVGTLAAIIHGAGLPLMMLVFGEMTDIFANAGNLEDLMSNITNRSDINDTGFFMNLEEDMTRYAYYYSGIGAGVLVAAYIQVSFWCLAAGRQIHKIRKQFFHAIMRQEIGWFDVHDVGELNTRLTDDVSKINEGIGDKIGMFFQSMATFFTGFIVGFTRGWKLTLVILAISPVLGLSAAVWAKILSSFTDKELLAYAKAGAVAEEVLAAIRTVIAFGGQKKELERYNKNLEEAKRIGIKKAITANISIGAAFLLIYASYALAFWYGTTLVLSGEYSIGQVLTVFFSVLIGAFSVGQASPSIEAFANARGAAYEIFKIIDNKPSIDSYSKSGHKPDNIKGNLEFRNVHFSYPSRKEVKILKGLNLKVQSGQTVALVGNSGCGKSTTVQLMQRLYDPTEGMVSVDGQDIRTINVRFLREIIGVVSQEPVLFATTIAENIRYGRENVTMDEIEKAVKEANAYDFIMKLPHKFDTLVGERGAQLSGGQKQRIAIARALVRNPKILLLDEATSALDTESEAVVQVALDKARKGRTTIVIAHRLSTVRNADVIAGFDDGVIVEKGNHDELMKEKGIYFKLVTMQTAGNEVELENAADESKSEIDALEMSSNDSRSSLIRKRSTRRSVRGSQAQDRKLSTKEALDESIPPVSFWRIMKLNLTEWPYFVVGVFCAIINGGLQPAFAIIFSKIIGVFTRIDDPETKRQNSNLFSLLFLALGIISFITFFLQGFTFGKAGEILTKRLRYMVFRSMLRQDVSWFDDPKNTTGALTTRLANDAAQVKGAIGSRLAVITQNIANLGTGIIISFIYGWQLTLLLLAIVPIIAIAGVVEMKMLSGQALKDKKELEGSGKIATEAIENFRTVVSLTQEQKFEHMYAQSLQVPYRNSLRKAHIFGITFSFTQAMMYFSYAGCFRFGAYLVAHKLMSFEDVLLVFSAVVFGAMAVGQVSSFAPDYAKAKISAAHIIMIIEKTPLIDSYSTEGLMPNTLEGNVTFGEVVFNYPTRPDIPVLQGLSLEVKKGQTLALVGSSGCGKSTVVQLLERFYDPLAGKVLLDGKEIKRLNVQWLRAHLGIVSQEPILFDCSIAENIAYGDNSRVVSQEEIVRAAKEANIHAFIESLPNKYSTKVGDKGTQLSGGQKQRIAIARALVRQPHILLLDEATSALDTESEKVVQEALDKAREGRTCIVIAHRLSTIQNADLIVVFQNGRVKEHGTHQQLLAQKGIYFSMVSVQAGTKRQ

Data set [2] deals with T1, ATP-dependent translocase ABCB1. The experiment in a line: Pgp transport inhibitory activity at 10 uM was measured by JC-1 accumulation assay method using JC-1 as substrate. In kind it is functional. The method, boiled down: as §1
For data set [3] the target is unchanged. Put plainly: Pgp transport inhibitory activity at 5 uM was measured by JC-1 accumulation assay method using JC-1 as substrate. It is filed as functional. The essentials: as §1
Data set [4] concerns K562. The experiment in a line: Ability to potentiate DOX cytotoxicity on K562/DOX MDR cells. Cell survival was assayed by MTT conversion. In kind it is functional, cell-based. The note with it: Homo sapiens. The method, boiled down: (§2)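 K562/DOX human erythroleukemia cells (doxorubicin-selected, Pgp-overexpressing; RPMI-1640 + 10% FCS) exposed 72 h to seven graded doxorubicin concentrations (six wells each) plus tested compound at 1 or 5 μM, DMSO ≤0.1% final. MTT formazan dissolved in DMSO, A570 read. Survival relative to untreated wells; DOX IC50 by linear interpolation; MF = IC50(DOX alone)/IC50(DOX + compound). Mean of ≥2 independent experiments.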

Data set [5] concerns K562. Put plainly: Modulation factor: IC50(DOX alone)/IC50(DOX+modulator). In kind it is functional, Homo sapiens. The essentials:
as §2

Data set [6] is described as follows: Modulation factor: IC50(DOX alone)/IC50(DOX+modulator). In kind it is functional. The essentials: as §2
A short description of data set [7]: (§3) modulation factor: IC50 (uM). It is filed as functional.
A short description of data set [8]: as §3. In kind it is functional. The source holds these as a separate data set.

As to `CCOC(=O)COc1cc(-c2cc(=O)c3c(O)cc(OCC(=O)N4CCN(Cc5cc(OC)c(OC)c(OC)c5)CC4)cc3o2)ccc1OC`, the “Relative JC-1 accumulation” value in data set [1] was determined as 2; in data set [2] it was 24; in data set [3], 26. Also, the IC50 in data set [4] was above 20 µM. Further, the Modulation factor in data set [5] turned out to be 3; in data set [6], 31.

In the case of `COc1ccc(-c2cc(=O)c3c(OCC(=O)N4CCN(Cc5ccc(OC)c(OC)c5OC)CC4)cc(O)cc3o2)cc1O`, the “Relative JC-1 accumulation” value in data set [1], in data set [2] and in data set [3] was 0 each time. Further, the IC50 in data set [4] is above 20 µM. Also, the Modulation factor in data set [6] worked out at 1.

With `CCOC(=O)COc1cc(-c2cc(=O)c3c(O)cc(OCC(=O)N4CCN(Cc5ccc(Cl)cc5)CC4)cc3o2)ccc1OC`, the figures for the “Relative JC-1 accumulation” value in data set [1], in data set [2] and in data set [3] were 6, 23 and 14, respectively. The IC50 in data set [4] turned out to be 14 µM. Besides, the figures for the Modulation factor in data set [5] and in data set [6] were 4 and 22, respectively.

`COc1ccc(C2CC(=O)c3c(O)cc(OCC(=O)N4CCN(Cc5ccc(OC)c(OC)c5OC)CC4)cc3O2)cc1O` (configuration not stated): the results for the “Relative JC-1 accumulation” value in data set [1], in data set [2] and in data set [3] were 4, 69 and 50, respectively. In addition, in data set [4], the half-maximal inhibitory concentration (IC50) turned out to be 16 µM. Besides, the Modulation factor in data set [5] was found to be 11; in data set [6], 42.

As for `CCOC(=O)COc1cc(-c2cc(=O)c3c(O)cc(OCC(=O)N4CCN(Cc5ccc(OC)c(OC)c5OC)CC4)cc3o2)ccc1OC`, the figures for the “Relative JC-1 accumulation” value in data set [1], in data set [2] and in data set [3] were 14, 73 and 69, respectively. Besides, the IC50 in data set [4] was above 20 µM. Also, the results for the Modulation factor in data set [5] and in data set [6] were 9 and 22, respectively.

For `CCOC(=O)COc1cc(-c2cc(=O)c3c(O)cc(OCC(=O)N4CCN(Cc5ccc(OC)c(OC)c5)CC4)cc3o2)ccc1OC`, the “Relative JC-1 accumulation” value in data set [1] was 3; in data set [2] it was 27; in data set [3] it was 28. The IC50 in data set [4] was above 20 µM. The Modulation factor came out at 4 in data set [5] and 23 in data set [6].

For `COc1ccc(-c2cc(=O)c3c(O)cc(O)cc3o2)cc1OCC(=O)N1CCN(Cc2ccc(OC)c(OC)c2OC)CC1`, the “Relative JC-1 accumulation” value in data set [1], in data set [2] and in data set [3] was 0 in each case. Moreover, the half-maximal inhibitory concentration (IC50) in data set [4] is above 20 µM. Besides, in data set [7], the Modulation factor amounted to 1.

Regarding `COc1ccc(CCC(=O)c2c(O)cc(OCC(=O)N3CCN(Cc4ccc(OC)c(OC)c4OC)CC3)cc2O)cc1O`, the “Relative JC-1 accumulation” value in data set [1] was found to be 2; in data set [2], 5. The IC50 in data set [4] was above 20 µM. This molecule gave a Modulation factor in data set [7] of 3.

As for `COc1ccc(-c2cc(=O)c3c(O)cc(OCC(=O)N4CCN(Cc5ccc(OC)c(OC)c5OC)CC4)cc3o2)cc1O`, the entries for the “Relative JC-1 accumulation” value in data set [1], in data set [2] and in data set [3] were 4, 30 and 50, respectively. In addition, the IC50 in data set [4] came out at 6 µM. The Modulation factor in data set [5] was determined as 11; in data set [6], 78.

With `COc1ccc(-c2cc(=O)c3c(O)cc(O[C@@H]4O[C@H](CO)[C@H](O)[C@@H](O)[C@H]4O)cc3o2)cc1OCC(=O)N1CCN(Cc2ccc(OC)c(OC)c2OC)CC1`, the “Relative JC-1 accumulation” value in data set [1], in data set [2] and in data set [3] was 0 in each case. In addition, the IC50 in data set [4] was above 20 µM. This molecule also came in with a Modulation factor in data set [7] of 1.

For the molecule `COc1ccc(C2CC(=O)c3c(O)cc(OCC(=O)N4CCN(Cc5cccc(OC)c5OC)CC4)cc3O2)cc1O` (configuration not stated), the figures for the “Relative JC-1 accumulation” value in data set [1], in data set [2] and in data set [3] were 0, 6 and 2, respectively. In addition, the IC50 in data set [4] was above 20 µM. Moreover, the Modulation factor in data set [5] was determined as 4; in data set [6] it was 28.

In the case of `COc1ccc(-c2cc(=O)c3c(O)cc(OCC(=O)N4CCN(Cc5ccc(OC)c(OC)c5OC)CC4)cc3o2)cc1OCC(=O)N1CCN(Cc2ccc(OC)c(OC)c2OC)CC1`, the “Relative JC-1 accumulation” value worked out at 22 in data set [1], 53 in data set [2] and 60 in data set [3]. Also, the IC50 in data set [4] came out at 2 µM. The molecule further registered a Modulation factor in data set [5] of 1.

Regarding `CCOC(=O)COc1cc(-c2cc(=O)c3c(O)cc(OCC(=O)N4CCN(Cc5cccc(OC)c5OC)CC4)cc3o2)ccc1OC`, the “Relative JC-1 accumulation” value in data set [1] is listed as 2; in data set [2] it was 28; in data set [3], 22. In data set [4], the IC50 is above 20 µM. The Modulation factor in data set [5] was found to be 5; in data set [6], 24.

Take `COc1ccc(C2CC(=O)c3c(O)cc(OCC(=O)N4CC[N+](C)(Cc5ccc(OC)c(OC)c5OC)CC4)cc3O2)cc1O.[I-]` (configuration not stated): the “Relative JC-1 accumulation” value in data set [1], in data set [2] and in data set [3] was 0 each time. The IC50 in data set [4] is above 20 µM. Also, the Modulation factor in data set [6] turned out to be 1.

Take `COc1ccc(C2CC(=O)c3c(O)cc(OCC(=O)N4CCN(Cc5cc(OC)c(OC)c(OC)c5)CC4)cc3O2)cc1O` (configuration not stated): the “Relative JC-1 accumulation” value in data set [1] amounted to 0; in data set [2], 8; in data set [3], 3. Further, in data set [4], the IC50 was above 20 µM. The Modulation factor in data set [5] amounted to 2; in data set [6], 21.

With `CCOC(=O)COc1cc(O)c2c(=O)cc(-c3ccc(OC)c(OCC(=O)N4CCN(Cc5ccc(OC)c(OC)c5OC)CC4)c3)oc2c1`, the entries for the “Relative JC-1 accumulation” value in data set [1], in data set [2] and in data set [3] were 7, 59 and 56, respectively. Further, in data set [4], the IC50 was above 20 µM. For the same molecule, the values for the Modulation factor in data set [5] and in data set [6] were 3 and 17, respectively.

In the case of `COc1ccc(-c2cc(=O)c3c(O)cc(O[C@@H]4O[C@H](CO[C@@H]5O[C@@H](C)[C@H](O)[C@@H](O)[C@H]5O)[C@@H](O)[C@H](O)[C@H]4O)cc3o2)cc1OCC(=O)N1CCN(Cc2ccc(OC)c(OC)c2OC)CC1`, the “Relative JC-1 accumulation” value in data set [1], in data set [2] and in data set [3] was 0 in each case. For the same molecule, the IC50 in data set [4] was above 20 µM. In addition, in data set [7], the Modulation factor came out at 1.

With `COc1ccc(CCN(C)CCCC(C#N)(c2ccc(OC)c(OC)c2)C(C)C)cc1OC` (configuration not stated) [VERAPAMIL], in data set [4], the IC50 is 37 µM. In addition, the figures for the Modulation factor in data set [8] and in data set [7] were 7 and 31, respectively.

Consider `CCOC(=O)COc1cc(O)c2c(=O)cc(-c3ccc(OC)c(OCC(=O)N4CCN(Cc5cc(OC)c(OC)c(OC)c5)CC4)c3)oc2c1`, for which the “Relative JC-1 accumulation” value in data set [1] came to 5; in data set [2] it was 55; in data set [3], 56. In addition, the IC50 in data set [4] was found to be 11 µM. The Modulation factor in data set [5] was 5; in data set [6], 25.

For `CCOC(=O)COc1cc(-c2cc(=O)c3c(O)cc(OCC(=O)N4CCN(Cc5ccccc5)CC4)cc3o2)ccc1OC`, the “Relative JC-1 accumulation” value came to 10 in data set [1], 38 in data set [2] and 35 in data set [3]. The IC50 in data set [4] is above 20 µM. The Modulation factor amounted to 4 in data set [5] and 21 in data set [6].

In the case of `CCOC(=O)COc1cc(O)c2c(=O)cc(-c3ccc(OC)c(OCC(=O)N4CCN(Cc5ccccc5Cl)CC4)c3)oc2c1`, the “Relative JC-1 accumulation” value is listed as 7 in data set [1], 24 in data set [2] and 13 in data set [3]. Also, in data set [4], the half-inhibitory concentration (IC50) is above 20 µM. Further, the Modulation factor in data set [5] worked out at 2; in data set [6] it was 7.

Turning to `CCOC(=O)COc1cc(OCC(=O)N2CCN(Cc3ccc(OC)c(OC)c3OC)CC2)c2c(=O)cc(-c3ccc(OC)c(OCC(=O)OCC)c3)oc2c1`, the “Relative JC-1 accumulation” value in data set [1] is 1; in data set [2], 59; in data set [3] it was 10. Besides, the IC50 in data set [4] was above 20 µM. The molecule also returned a Modulation factor in data set [6] of 1.

Take `CCOC(=O)COc1cc(O)c2c(=O)cc(-c3ccc(OC)c(OCC(=O)N4CCN(Cc5ccc(OC)c(OC)c5)CC4)c3)oc2c1`: the “Relative JC-1 accumulation” value in data set [1] stood at 4; in data set [2], 31; in data set [3] it was 26. For the same molecule, the IC50 in data set [4] amounted to 9 µM. Also, the results for the Modulation factor in data set [5] and in data set [6] were 2 and 25, respectively.

For `COc1ccc(C2CC(=O)c3c(O)cc(OCC(=O)N4CCN(Cc5ccc(OC)c(OC)c5)CC4)cc3O2)cc1O` (configuration not stated), the “Relative JC-1 accumulation” value in data set [1] is on record as 0; in data set [2], 31; in data set [3] it was 9. In data set [4], the IC50 is above 20 µM. Besides, the Modulation factor in data set [5] worked out at 4; in data set [6] it was 31.
